Data as given in ChEMBL document CHEMBL2010643 (Bioorg Med Chem Lett, 2012).
The source made the active and inactive calls. The calls are words filed in the database; no cut-off is given here.

Key:
[1] = molecular target: Serine/threonine-protein kinase PAK 5 (Homo sapiens) (UniProt Q9P286); assay: Inhibition of PAK5 assessed as residual activity at 1 uM relative to control
[2] = molecular target: Ephrin type-B receptor 1 (Homo sapiens) (UniProt P54762); assay: Inhibition of EPH-B1 assessed as residual activity at 1 uM relative to control
Method in brief: (§1)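 Standard radioactivity-based enzymatic assays were run across a 124-kinase panel (Dundee profiling), with compound at 1 µM. Kinase activity was expressed relative to control.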

[3] = molecular target: Proto-oncogene tyrosine-protein kinase Src (Homo sapiens) (UniProt P12931); assay: Inhibition of Src assessed as residual activity at 10 uM relative to control
Mus musculus [4] = assay: Inhibition of LRRK2 phosphorylation at Ser910 in C57BL/6 mouse spleen at 10 mg/kg, po administered for 8 hrs followed by 2 hrs dosing; type: functional, organism-based; design: dose 10 mg/kg
Method in brief: (§2)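 Mice were dosed by oral gavage at 10 or 50 mg/kg. Brain, spleen and kidney were collected. Endogenous LRRK2 was resolved by SDS–PAGE and blotted with phospho-specific antibodies to Ser910 and Ser935 and with an antibody to total LRRK2.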

[5] = molecular target: Serine/threonine-protein kinase PLK1 (Homo sapiens) (UniProt P53350); assay: Inhibition of PLK1 assessed as residual activity at 1 uM relative to control
[6] = molecular target: MAP kinase-activated protein kinase 5 (Homo sapiens) (UniProt Q8IW41); assay: Inhibition of PRAK assessed as residual activity at 10 uM relative to control
MAP kinase-activated protein kinase 5 (Homo sapiens), sequence (Q8IW41 whole entry): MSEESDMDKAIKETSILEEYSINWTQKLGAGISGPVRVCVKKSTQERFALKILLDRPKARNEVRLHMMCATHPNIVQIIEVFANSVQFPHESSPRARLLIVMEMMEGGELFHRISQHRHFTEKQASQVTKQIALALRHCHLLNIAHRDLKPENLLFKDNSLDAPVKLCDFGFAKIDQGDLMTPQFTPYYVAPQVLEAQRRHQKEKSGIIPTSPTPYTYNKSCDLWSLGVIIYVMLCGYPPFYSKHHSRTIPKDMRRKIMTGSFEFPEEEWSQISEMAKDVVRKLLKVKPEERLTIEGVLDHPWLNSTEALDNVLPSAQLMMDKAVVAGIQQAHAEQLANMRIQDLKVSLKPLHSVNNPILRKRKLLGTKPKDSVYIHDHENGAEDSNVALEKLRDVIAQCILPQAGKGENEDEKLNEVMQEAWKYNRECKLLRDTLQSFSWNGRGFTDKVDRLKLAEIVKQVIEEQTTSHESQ

[7] = molecular target: Dual specificity mitogen-activated protein kinase kinase 1 (Homo sapiens) (UniProt Q02750); assay: Inhibition of MKK1 assessed as residual activity at 10 uM relative to control
[8] = molecular target: Serine/threonine-protein kinase N2 (Homo sapiens) (UniProt Q16513); assay: Inhibition of PRK2 assessed as residual activity at 1 uM relative to control
[9] = molecular target: Inhibitor of nuclear factor kappa-B kinase subunit beta (Homo sapiens) (UniProt O14920); assay: Inhibition of IKKbeta assessed as residual activity at 1 uM relative to control
Inhibitor of nuclear factor kappa-B kinase subunit beta (Homo sapiens), sequence (O14920 whole entry): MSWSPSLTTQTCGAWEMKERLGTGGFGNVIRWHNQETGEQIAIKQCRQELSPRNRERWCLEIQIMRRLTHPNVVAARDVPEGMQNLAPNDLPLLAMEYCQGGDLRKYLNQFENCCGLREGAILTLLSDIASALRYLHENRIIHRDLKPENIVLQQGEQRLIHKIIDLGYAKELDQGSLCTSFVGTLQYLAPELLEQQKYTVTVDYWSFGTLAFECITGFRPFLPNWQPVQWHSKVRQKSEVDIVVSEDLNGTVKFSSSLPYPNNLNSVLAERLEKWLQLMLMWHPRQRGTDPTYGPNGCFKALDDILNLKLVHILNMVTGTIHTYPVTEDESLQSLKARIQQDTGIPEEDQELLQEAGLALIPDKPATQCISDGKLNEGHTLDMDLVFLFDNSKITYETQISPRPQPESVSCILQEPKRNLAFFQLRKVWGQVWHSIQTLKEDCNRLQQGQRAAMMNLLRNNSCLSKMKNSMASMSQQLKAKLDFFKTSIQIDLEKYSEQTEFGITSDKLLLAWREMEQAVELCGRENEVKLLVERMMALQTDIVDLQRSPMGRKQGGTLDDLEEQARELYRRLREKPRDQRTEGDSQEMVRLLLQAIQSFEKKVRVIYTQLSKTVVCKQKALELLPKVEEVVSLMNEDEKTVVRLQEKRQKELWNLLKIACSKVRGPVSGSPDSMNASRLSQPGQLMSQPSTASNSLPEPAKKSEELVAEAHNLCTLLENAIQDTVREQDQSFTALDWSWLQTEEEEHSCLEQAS

Plasma = assay: AUClast in Swiss albino mouse plasma at 1 mg/kg, iv; type: ADME, organism-based; design: time 0 - last, dose 1 mg/kg, route intravenous; conditions: in vivo
Method in brief: (§3)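 Male Swiss Albino mice were given a single dose, either intravenous at 1 mg/kg or oral at 10 mg/kg. AUClast was measured in plasma and in brain. Half-life, plasma clearance, volume of distribution and oral bioavailability were derived from the plasma data.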

Mus musculus [10] = assay: Inhibition of LRRK2 phosphorylation at Ser935 in C57BL/6 mouse kidney at 10 mg/kg, po administered for 8 hrs followed by 2 hrs dosing; type: functional, organism-based; design: dose 10 mg/kg; method in brief: as §2
[11] = molecular target: Death-associated protein kinase 1 (Homo sapiens) (UniProt P53355); assay: Inhibition of DAPK1 assessed as residual activity at 1 uM relative to control; method in brief: as §1
[12] = Inhibition of CK1 assessed as residual activity at 1 uM relative to control; method in brief: as §1
[13] = molecular target: Tyrosine-protein kinase BTK (Homo sapiens) (UniProt Q06187); assay: Inhibition of BTK assessed as residual activity at 1 uM relative to control; method in brief: as §1
Tyrosine-protein kinase BTK (Homo sapiens), sequence (Q06187 whole entry): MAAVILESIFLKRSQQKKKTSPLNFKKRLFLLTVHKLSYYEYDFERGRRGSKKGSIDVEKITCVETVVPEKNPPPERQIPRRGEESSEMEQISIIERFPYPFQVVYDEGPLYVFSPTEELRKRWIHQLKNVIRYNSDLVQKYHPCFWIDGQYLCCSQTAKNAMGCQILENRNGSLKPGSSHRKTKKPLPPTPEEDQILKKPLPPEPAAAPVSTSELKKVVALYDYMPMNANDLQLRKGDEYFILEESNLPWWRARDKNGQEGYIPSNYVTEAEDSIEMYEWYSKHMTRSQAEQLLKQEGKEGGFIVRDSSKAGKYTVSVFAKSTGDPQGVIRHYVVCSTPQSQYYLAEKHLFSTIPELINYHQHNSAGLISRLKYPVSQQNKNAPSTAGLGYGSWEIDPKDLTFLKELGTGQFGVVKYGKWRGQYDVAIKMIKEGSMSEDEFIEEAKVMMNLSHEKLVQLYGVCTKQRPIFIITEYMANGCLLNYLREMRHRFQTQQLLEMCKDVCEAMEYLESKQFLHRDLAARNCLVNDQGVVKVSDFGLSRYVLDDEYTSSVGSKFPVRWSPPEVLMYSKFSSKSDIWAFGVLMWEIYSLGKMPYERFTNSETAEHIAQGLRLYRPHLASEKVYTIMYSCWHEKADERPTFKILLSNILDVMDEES

[14] = molecular target: Receptor-interacting serine/threonine-protein kinase 2 (Homo sapiens) (UniProt O43353); assay: Inhibition of RIPK2 assessed as residual activity at 1 uM relative to control
Receptor-interacting serine/threonine-protein kinase 2 (Homo sapiens), sequence (O43353 whole entry): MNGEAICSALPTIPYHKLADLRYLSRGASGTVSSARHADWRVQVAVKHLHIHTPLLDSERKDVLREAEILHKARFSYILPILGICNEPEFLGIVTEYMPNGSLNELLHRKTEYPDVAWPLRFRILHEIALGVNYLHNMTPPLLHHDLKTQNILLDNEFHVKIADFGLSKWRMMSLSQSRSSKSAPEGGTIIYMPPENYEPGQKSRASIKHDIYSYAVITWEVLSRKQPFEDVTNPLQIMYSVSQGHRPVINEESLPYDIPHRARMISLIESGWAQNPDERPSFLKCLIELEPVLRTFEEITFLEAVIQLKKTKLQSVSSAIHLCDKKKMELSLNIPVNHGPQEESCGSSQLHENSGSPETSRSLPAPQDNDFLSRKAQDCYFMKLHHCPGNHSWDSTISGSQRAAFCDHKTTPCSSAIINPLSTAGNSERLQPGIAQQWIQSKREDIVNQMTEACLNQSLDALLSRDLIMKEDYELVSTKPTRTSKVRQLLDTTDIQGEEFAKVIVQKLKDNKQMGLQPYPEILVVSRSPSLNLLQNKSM

[15] = molecular target: Eukaryotic elongation factor 2 kinase (Homo sapiens) (UniProt O00418); assay: Inhibition of EF2K assessed as residual activity at 10 uM relative to control
Eukaryotic elongation factor 2 kinase (Homo sapiens), sequence (O00418 whole entry): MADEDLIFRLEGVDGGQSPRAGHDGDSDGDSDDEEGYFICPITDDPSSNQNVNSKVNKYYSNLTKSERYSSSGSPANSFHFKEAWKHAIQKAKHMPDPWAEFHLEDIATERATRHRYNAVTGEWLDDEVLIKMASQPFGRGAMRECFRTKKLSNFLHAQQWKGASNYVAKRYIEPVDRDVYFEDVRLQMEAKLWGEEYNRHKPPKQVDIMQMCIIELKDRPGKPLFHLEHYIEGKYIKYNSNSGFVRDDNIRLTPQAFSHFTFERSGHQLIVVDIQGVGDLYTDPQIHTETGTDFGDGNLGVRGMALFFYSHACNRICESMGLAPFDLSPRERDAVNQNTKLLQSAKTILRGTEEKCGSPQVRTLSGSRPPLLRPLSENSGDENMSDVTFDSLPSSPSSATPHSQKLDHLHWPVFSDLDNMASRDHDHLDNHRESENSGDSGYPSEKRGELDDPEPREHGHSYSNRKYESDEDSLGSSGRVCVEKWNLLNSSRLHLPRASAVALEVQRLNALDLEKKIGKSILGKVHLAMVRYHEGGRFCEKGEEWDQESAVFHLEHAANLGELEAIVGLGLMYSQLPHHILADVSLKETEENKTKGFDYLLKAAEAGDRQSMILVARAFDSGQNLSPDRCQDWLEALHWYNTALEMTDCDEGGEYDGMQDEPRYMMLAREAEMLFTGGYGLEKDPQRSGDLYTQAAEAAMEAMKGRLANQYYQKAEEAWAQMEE

[16] = molecular target: Angiopoietin-1 receptor (Homo sapiens) (UniProt Q02763); assay: Inhibition of TIE2 assessed as residual activity at 1 uM relative to control
[17] = molecular target: Maternal embryonic leucine zipper kinase (Homo sapiens) (UniProt Q14680); assay: Inhibition of MELK assessed as residual activity at 1 uM relative to control
Brain = assay: AUClast in Swiss albino mouse brain at 10 mg/kg, po; type: ADME, organism-based; design: time 0 - last, dose 10 mg/kg, route oral; conditions: in vivo; method in brief: as §3
[18] = molecular target: Serine/threonine-protein kinase PAK 4 (Homo sapiens) (UniProt O96013); assay: Inhibition of PAK4 assessed as residual activity at 1 uM relative to control
[19] = molecular target: Inhibitor of nuclear factor kappa-B kinase subunit beta (Homo sapiens) (UniProt O14920); assay: Inhibition of IKKbeta assessed as residual activity at 10 uM relative to control
[20] = molecular target: Mitogen-activated protein kinase kinase kinase 1 (Homo sapiens) (UniProt Q13233); assay: Inhibition of MEKK1 assessed as residual activity at 10 uM relative to control
Mus musculus [21] = assay: Inhibition of LRRK2 phosphorylation at Ser910 in C57BL/6 mouse kidney at 50 mg/kg, po administered for 8 hrs followed by 2 hrs dosing; type: functional, organism-based; design: dose 50 mg/kg; method in brief: as §2
[22] = molecular target: Dual specificity mitogen-activated protein kinase kinase 2 (Homo sapiens) (UniProt P36507); assay: Inhibition of MKK2 assessed as residual activity at 10 uM relative to control
[23] = molecular target: Insulin receptor-related protein (Homo sapiens) (UniProt P14616); assay: Inhibition of IRR assessed as residual activity at 10 uM relative to control
[24] = molecular target: Ephrin type-A receptor 2 (Homo sapiens) (UniProt P29317); assay: Inhibition of EPH-A2 assessed as residual activity at 1 uM relative to control; method in brief: as §1
[25] = molecular target: Tau-tubulin kinase 1 (Homo sapiens) (UniProt Q5TCY1); assay: Inhibition of TTBK1 assessed as residual activity at 10 uM relative to control
Method in brief: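 Radioactivity-based enzymatic kinase assays run across a 124-kinase profiling panel (Dundee), reporting the remaining kinase activity relative to a control.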

[26] = molecular target: Serine/threonine-protein kinase STK11 (Homo sapiens) (UniProt Q15831); assay: Inhibition of LKB1 assessed as residual activity at 10 uM relative to control
Serine/threonine-protein kinase STK11 (Homo sapiens), sequence (Q15831 whole entry): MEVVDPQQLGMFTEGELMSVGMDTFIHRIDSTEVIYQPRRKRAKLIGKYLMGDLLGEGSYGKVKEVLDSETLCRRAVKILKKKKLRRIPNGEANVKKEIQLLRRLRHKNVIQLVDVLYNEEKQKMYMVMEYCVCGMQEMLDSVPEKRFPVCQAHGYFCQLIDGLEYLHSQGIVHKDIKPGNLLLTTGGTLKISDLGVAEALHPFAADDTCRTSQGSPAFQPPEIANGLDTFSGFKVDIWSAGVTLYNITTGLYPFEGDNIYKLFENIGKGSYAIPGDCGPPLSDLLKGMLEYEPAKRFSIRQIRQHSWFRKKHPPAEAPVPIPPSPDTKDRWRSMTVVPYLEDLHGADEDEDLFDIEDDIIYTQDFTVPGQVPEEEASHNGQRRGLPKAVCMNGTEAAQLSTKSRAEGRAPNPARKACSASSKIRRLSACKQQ

[27] = molecular target: Calcium/calmodulin-dependent protein kinase kinase 2 (Homo sapiens) (UniProt Q96RR4); assay: Inhibition of CAMKKb assessed as residual activity at 1 uM relative to control; method in brief: as §1
Calcium/calmodulin-dependent protein kinase kinase 2 (Homo sapiens), sequence (Q96RR4 2-588 limits assumed): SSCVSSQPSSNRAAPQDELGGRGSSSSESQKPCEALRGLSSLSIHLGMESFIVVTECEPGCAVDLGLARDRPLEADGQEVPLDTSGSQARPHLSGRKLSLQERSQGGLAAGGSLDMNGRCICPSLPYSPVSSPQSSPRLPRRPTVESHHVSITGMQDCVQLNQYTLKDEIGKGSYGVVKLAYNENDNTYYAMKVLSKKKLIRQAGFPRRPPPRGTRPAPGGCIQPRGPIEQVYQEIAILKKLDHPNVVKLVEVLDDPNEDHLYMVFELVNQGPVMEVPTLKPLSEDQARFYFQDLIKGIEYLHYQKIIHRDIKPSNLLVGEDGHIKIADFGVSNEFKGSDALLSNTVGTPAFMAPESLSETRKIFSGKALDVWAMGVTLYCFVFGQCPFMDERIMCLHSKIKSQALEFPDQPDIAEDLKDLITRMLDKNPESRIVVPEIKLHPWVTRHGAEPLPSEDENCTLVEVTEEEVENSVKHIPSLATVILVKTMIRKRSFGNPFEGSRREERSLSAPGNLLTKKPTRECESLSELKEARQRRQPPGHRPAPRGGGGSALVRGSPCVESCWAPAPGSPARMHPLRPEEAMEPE

[28] = molecular target: RAC-alpha serine/threonine-protein kinase (Homo sapiens) (UniProt P31749); assay: Inhibition of PKBalpha assessed as residual activity at 10 uM relative to control
[29] = molecular target: Dual specificity tyrosine-phosphorylation-regulated kinase 2 (Homo sapiens) (UniProt Q92630); assay: Inhibition of DYRK2 assessed as residual activity at 1 uM relative to control; method in brief: as §1
Dual specificity tyrosine-phosphorylation-regulated kinase 2 (Homo sapiens), sequence (Q92630 whole entry): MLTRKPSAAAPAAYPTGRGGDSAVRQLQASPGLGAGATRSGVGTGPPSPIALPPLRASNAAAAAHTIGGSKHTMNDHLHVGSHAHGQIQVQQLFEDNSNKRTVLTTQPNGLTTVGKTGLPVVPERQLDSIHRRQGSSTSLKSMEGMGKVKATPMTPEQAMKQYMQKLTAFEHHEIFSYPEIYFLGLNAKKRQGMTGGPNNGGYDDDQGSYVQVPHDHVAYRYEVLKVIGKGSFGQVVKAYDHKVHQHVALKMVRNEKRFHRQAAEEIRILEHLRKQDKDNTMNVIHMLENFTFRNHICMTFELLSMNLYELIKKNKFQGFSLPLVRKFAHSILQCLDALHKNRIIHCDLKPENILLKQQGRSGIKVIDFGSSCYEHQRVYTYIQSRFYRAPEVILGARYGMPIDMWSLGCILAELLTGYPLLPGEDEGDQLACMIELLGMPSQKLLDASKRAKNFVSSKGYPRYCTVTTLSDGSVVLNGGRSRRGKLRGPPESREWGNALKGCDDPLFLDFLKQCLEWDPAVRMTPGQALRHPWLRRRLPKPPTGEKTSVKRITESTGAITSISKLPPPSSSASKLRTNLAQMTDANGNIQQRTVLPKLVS

[30] = molecular target: Leucine-rich repeat serine/threonine-protein kinase 2 (Homo sapiens, UniProt Q5S007); assay: Inhibition of wild-type LRRK2 phosphorylation at Ser910 expressed in HEK293 cells after 90 mins by immunoblot analysis; type: cell-based
Method in brief: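 HEK293 cells stably expressing wild-type GFP-LRRK2 exposed to DMSO or increasing inhibitor concentrations for 90 min. Lysates immunoblotted for LRRK2 phosphorylated at Ser910 and Ser935 and for total LRRK2.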

[31] = molecular target: Dual specificity tyrosine-phosphorylation-regulated kinase 2 (Homo sapiens) (UniProt Q92630); assay: Inhibition of DYRK2 assessed as residual activity at 10 uM relative to control
[32] = molecular target: Tyrosine-protein kinase BTK (Homo sapiens) (UniProt Q06187); assay: Inhibition of BTK assessed as residual activity at 10 uM relative to control
Mus musculus [33] = assay: Inhibition of LRRK2 phosphorylation at Ser935 in C57BL/6 mouse spleen at 10 mg/kg, po administered for 8 hrs followed by 2 hrs dosing; type: functional, organism-based; design: dose 10 mg/kg; method in brief: as §2

Activity [1]: 66% | Activity [2]: 50% | Activity [3]: 20% | Activity [5]: 38% | Activity [6]: 110% | Activity [7]: 30% | Activity [8]: 51% | Activity [9]: 98% | AUClast (Plasma): 772 ng·h/mL | Activity [12]: 102% | Activity [13]: 53% | Activity [14]: 94% | Activity [15]: 94% | Activity [16]: 18% | Activity [17]: 71% | AUClast (Brain): 14430 ng·h/mL | Activity [18]: 75% | Activity [19]: 107% | Activity [20]: 104% | Activity [22]: 30% | Activity [23]: 66% | Activity [24]: 70% | Activity [25]: 101% | Activity [26]: 77% | Activity [27]: 9% | Activity [28]: 109% | Activity [29]: 105% | inhibition [30]: Dose-dependent effect | Activity [31]: 106% | Activity [32]: 38%
Structure (SMILES): COc1cc(N2CCC(N3CCN(C)CC3)CC2)ccc1Nc1ncc(Cl)c(Nc2ccccc2S(=O)(=O)C(C)C)n1 [TAE-684]
inhibition (Mus musculus [4]): Active | inhibition (Mus musculus [10]): Active | Activity [11]: 98% | inhibition (Mus musculus [21]): Active | inhibition (Mus musculus [33]): Active
